Reference: ChEMBL document CHEMBL4396871, “Leveraging a Low-Affinity Diazaspiro Orthosteric Fragment to Reduce Dopamine D3 Receptor (D3R) Ligand Promiscuity across Highly Conserved Aminergic G-Protein-Coupled Receptors (GPCRs)” (J Med Chem, 2019)
Each block holds one molecule with its values, some of them ahead of it.

Assays:
D2 dopamine receptor [1] = molecular target: T1, D2 dopamine receptor (Homo sapiens, UniProt P14416); assay: Antagonist activity at recombinant human D2 receptor expressed in CHOK1 cells assessed as inhibition of quinpirole-induced beta arrestin2 recruitment preincubated for 30 mins followed by quinpirole addition and measured after 90 mins by coelenterazine-based beta-galactosidase reporter gene assay; format: cell-based
T1 sequence (P14416 whole entry): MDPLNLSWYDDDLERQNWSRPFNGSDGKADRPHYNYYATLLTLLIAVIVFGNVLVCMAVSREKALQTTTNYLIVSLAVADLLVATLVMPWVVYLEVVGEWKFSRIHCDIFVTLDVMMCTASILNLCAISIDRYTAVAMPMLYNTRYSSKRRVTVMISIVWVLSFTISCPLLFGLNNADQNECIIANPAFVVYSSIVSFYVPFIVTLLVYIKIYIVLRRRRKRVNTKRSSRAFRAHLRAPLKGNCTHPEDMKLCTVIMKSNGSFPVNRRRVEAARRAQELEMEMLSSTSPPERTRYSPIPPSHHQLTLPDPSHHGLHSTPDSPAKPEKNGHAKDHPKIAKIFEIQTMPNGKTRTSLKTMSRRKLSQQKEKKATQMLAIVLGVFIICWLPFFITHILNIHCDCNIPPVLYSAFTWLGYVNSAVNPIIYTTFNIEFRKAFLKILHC

[2] = molecular target: T2, 5-hydroxytryptamine receptor 1B (Homo sapiens, UniProt P28222); assay: Displacement of [3H]-5-CT from recombinant human 5HT1B receptor stably expressed in HEK cell membranes measured after 90 mins by microbeta scintillation counting method
T2 sequence (P28222 whole entry): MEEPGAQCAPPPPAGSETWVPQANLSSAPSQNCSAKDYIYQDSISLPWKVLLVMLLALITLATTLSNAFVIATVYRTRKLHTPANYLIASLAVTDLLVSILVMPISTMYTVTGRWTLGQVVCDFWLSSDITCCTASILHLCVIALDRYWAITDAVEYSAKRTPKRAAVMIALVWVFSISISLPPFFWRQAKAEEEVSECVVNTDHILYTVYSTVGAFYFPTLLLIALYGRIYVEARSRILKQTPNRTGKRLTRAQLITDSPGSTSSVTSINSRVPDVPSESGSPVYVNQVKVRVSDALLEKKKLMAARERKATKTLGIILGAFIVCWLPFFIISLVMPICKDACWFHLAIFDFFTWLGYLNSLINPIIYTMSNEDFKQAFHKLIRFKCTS

[3] = molecular target: 5-hydroxytryptamine receptor 2C (Homo sapiens, UniProt P28335); assay: Displacement of [3H]-mesulergine from recombinant human 5HT2C receptor transiently expressed in HEKT cell membranes measured after 90 mins by microbeta scintillation counting method
[4] = molecular target: 5-hydroxytryptamine receptor 5A (Homo sapiens) (UniProt P47898); assay: Displacement of [3H]-LSD from recombinant human 5HT5A receptor stably expressed in Flp-In-CHO cell membranes at 10 uM measured after 90 mins by microbeta scintillation counting method relative to control
Sequence of 5-hydroxytryptamine receptor 5A (Homo sapiens) (P47898 whole entry): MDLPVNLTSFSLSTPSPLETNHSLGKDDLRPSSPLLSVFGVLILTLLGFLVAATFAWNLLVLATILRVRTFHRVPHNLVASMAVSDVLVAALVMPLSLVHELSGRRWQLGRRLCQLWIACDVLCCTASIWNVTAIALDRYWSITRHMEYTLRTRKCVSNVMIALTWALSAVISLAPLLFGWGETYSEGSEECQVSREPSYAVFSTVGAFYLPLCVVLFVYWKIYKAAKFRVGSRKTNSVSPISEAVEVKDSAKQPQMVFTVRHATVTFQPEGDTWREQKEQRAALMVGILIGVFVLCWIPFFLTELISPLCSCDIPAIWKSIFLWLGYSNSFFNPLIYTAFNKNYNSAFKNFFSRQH
In short: (§1)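 Primary screen at 10 μM compound, expressed as % receptor inhibition, from at least three experiments.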

[5] = molecular target: T3, 5-hydroxytryptamine receptor 7 (Homo sapiens, UniProt P34969); assay: Displacement of [3H]-LSD from recombinant human 5HT7A receptor stably expressed in HEK cell membranes measured after 90 mins by microbeta scintillation counting method
T3 sequence (P34969 whole entry): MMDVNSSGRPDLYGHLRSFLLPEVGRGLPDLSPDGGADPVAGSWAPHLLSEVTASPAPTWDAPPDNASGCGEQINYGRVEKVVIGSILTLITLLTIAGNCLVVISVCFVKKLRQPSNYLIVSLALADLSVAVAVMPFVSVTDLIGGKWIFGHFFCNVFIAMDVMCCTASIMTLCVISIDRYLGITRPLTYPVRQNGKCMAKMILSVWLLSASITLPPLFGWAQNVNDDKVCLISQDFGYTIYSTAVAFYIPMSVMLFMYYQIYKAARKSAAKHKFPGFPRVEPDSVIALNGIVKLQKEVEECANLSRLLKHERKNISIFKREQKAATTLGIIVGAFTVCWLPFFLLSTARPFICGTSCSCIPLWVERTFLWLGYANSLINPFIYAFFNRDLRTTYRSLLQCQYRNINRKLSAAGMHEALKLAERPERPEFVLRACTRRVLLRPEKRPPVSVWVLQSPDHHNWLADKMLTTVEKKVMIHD

[6] = molecular target: Histamine H4 receptor (Homo sapiens) (UniProt Q9H3N8); assay: Displacement of [3H]-histamine from human histamine H4 receptor stably expressed in HEKT cell membranes at 10 uM after 90 mins by microbeta scintillation counting method relative to control; in short: as §1
[7] = molecular target: Kappa-type opioid receptor (Homo sapiens) (UniProt P41145); assay: Displacement of [3H]-U69593 from KOR (unknown origin) at 10 uM after 90 mins by microbeta scintillation counting method relative to control; in short: as §1
Sequence of Kappa-type opioid receptor (Homo sapiens) (P41145 whole entry): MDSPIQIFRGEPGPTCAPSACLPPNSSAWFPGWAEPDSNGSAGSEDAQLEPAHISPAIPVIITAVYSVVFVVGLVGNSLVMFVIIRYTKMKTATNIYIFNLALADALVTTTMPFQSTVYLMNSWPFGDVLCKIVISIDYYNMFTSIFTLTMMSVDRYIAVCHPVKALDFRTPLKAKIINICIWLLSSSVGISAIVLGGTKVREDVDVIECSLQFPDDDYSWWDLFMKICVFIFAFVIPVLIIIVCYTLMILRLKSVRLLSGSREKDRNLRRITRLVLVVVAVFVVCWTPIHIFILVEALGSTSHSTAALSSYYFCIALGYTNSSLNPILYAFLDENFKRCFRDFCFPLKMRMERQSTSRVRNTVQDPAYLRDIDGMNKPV

[8] = molecular target: Muscarinic acetylcholine receptor M2 (Homo sapiens) (UniProt P08172); assay: Displacement of [3H]-QNB/[3H]-NMS from human muscarinic M2 receptor expressed in stable CHO cells at 10 uM after 90 mins by microbeta scintillation counting method relative to control; format: cell-based; in short: as §1
[9] = molecular target: Muscarinic acetylcholine receptor M4 (Homo sapiens) (UniProt P08173); assay: Displacement of [3H]-QNB/[3H]-NMS from human muscarinic M4 receptor expressed in stable CHO cells at 10 uM after 90 mins by microbeta scintillation counting method relative to control; format: cell-based; in short: as §1
[10] = molecular target: Alpha-1B adrenergic receptor (Homo sapiens, UniProt P35368); assay: Displacement of [3H]-prazosin from recombinant human alpha1B adrenergic receptor transiently expressed in HEKT cells measured after 90 mins by microbeta scintillation counting method; format: cell-based
Sequence of Alpha-1B adrenergic receptor (P35368 whole entry): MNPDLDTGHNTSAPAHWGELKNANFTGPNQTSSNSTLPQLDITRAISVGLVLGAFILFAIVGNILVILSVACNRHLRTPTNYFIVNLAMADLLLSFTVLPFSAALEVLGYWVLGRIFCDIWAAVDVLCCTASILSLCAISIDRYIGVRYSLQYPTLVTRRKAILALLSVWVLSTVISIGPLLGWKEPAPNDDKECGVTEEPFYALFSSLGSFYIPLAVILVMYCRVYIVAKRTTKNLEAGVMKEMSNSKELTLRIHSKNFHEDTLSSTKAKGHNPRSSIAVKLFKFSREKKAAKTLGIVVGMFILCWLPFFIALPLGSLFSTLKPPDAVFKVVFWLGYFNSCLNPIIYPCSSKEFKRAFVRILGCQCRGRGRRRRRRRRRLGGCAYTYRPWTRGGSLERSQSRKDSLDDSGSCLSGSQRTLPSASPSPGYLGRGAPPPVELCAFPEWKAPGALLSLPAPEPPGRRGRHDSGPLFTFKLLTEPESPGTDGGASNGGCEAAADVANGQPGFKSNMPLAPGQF

[11] = molecular target: Alpha-2A adrenergic receptor (Homo sapiens, UniProt P08913); assay: Displacement of [3H]-rauwolscine from recombinant human alpha2A adrenergic receptor stably expressed in MDCK cells measured after 90 mins by microbeta scintillation counting method; format: cell-based
Sequence of Alpha-2A adrenergic receptor (P08913 whole entry): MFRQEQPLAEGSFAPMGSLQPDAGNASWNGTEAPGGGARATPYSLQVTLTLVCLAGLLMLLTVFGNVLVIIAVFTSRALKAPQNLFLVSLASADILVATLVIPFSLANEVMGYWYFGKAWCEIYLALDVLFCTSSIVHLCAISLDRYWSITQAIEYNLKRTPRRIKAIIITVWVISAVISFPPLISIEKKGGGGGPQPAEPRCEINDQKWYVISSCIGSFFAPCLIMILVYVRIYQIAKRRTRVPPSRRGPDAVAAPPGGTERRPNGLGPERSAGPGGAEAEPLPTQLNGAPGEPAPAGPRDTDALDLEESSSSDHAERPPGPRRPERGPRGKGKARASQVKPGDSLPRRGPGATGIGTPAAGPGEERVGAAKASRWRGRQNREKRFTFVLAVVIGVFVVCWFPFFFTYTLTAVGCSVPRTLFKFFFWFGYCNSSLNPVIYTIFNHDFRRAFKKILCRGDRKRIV

[12] = molecular target: T4, Alpha-2B adrenergic receptor (Homo sapiens, UniProt P18089); assay: Displacement of [3H]-rauwolscine from recombinant human alpha2B adrenergic receptor transiently expressed in HEKT cells measured after 90 mins by microbeta scintillation counting method; format: cell-based
T4 sequence (P18089 whole entry): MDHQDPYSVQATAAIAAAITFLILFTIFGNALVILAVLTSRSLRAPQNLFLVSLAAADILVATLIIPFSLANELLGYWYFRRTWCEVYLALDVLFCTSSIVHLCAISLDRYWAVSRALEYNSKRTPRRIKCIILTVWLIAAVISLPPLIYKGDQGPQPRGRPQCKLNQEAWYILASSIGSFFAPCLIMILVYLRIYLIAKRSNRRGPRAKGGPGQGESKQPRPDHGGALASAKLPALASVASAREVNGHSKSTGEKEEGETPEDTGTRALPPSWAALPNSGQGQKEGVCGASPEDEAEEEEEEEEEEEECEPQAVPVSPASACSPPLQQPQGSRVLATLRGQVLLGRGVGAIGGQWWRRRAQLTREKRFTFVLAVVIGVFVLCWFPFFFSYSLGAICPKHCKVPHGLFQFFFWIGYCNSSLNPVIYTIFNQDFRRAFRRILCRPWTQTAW

[13] = molecular target: Alpha-2C adrenergic receptor (Homo sapiens, UniProt P18825); assay: Displacement of [3H]-rauwolscine from recombinant human alpha2C adrenergic receptor stably expressed in MDCK cells measured after 90 mins by microbeta scintillation counting method; format: cell-based
Sequence of Alpha-2C adrenergic receptor (P18825 whole entry): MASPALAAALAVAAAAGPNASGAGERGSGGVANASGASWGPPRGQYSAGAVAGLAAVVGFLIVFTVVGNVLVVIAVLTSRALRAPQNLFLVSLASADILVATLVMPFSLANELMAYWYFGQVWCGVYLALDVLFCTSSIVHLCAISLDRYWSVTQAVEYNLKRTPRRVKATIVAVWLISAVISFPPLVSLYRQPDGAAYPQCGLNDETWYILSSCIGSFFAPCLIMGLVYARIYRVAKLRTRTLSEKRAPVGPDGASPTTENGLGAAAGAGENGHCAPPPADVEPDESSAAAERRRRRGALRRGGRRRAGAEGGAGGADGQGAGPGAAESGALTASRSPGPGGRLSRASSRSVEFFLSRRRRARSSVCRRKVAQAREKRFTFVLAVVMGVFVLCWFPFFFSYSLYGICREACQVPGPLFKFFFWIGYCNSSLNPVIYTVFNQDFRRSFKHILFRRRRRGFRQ

[14] = molecular target: T5, Neuronal acetylcholine receptor; alpha3/beta4 (Homo sapiens, UniProt P30926+P32297); assay: Displacement of [3H]-epibatidine from recombinant human alpha3beta4 nACHR stably expressed in HEK cells at 10 uM measured after 90 mins by microbeta scintillation counting method relative to control; format: cell-based; in short: as §1
[15] = molecular target: Beta-1 adrenergic receptor (Homo sapiens) (UniProt P08588); assay: Displacement of [125I]-pindolol from recombinant human beta1 adrenergic stably expressed in CHO Flp-In cells at 10 uM measured after 90 mins by microbeta scintillation counting method relative to control; format: cell-based; in short: as §1
Sequence of Beta-1 adrenergic receptor (Homo sapiens) (P08588 whole entry, looked up): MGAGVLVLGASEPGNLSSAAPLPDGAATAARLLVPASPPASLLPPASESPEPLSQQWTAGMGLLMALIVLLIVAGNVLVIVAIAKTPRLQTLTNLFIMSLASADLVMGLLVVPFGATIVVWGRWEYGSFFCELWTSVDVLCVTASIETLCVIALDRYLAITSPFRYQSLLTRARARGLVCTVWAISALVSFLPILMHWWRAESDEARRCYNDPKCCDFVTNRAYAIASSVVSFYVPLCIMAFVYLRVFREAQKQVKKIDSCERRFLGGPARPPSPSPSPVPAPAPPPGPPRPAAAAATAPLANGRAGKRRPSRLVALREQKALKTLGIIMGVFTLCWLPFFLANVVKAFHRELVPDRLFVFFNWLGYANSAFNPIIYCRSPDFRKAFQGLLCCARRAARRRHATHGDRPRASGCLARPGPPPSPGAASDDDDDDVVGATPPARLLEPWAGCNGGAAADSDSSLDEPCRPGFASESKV

[16] = molecular target: Beta-2 adrenergic receptor (Homo sapiens) (UniProt P07550); assay: Displacement of [3H]-CGP12177 from recombinant human beta2 adrenergic stably expressed in HEK Flp-In cells at 10 uM measured after 90 mins by microbeta scintillation counting method relative to control; format: cell-based; in short: as §1
Sequence of Beta-2 adrenergic receptor (Homo sapiens) (P07550 whole entry, looked up): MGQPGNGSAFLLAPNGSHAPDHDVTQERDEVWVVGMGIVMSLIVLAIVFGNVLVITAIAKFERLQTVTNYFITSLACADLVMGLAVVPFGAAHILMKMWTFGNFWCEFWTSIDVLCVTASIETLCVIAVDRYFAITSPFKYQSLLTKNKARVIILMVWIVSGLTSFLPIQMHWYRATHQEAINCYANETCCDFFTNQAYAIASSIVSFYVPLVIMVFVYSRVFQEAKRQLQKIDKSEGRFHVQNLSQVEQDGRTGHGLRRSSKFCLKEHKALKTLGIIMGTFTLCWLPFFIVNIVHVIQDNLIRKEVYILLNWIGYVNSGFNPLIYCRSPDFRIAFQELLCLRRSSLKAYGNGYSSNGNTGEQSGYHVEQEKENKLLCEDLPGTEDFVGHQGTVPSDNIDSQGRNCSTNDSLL

[17] = molecular target: Sodium-dependent noradrenaline transporter (Homo sapiens, UniProt P23975); assay: Displacement of [3H]-nisoxetine from recombinant human NET stably expressed in HEK cells at 10 uM measured after 90 mins by microbeta scintillation counting method relative to control; format: cell-based; in short: as §1
D2 dopamine receptor [18] = molecular target: T1, D2 dopamine receptor; assay: Displacement of [3H]N-methylspiperone from recombinant human D2 receptor stably expressed in fibroblast measured after 90 mins by microbeta scintillation counting method
D(1B) dopamine receptor = D(1B) dopamine receptor (Homo sapiens, UniProt P21918); assay: Displacement of [3H]-SCH23390 from recombinant human D5 receptor transiently expressed in HEK cell membranes at 10 uM measured after 90 mins by microbeta scintillation counting method relative to control; in short: as §1
[19] = molecular target: T2, 5-hydroxytryptamine receptor 1B; assay: Displacement of [3H]-5-CT from recombinant human 5HT1B receptor stably expressed in HEK cell membranes at 10 uM measured after 90 mins by microbeta scintillation counting method relative to control; in short: as §1
[20] = molecular target: 5-hydroxytryptamine receptor 2A (Homo sapiens, UniProt P28223); assay: Displacement of [3H]-ketanserin from 5HT2A receptor (unknown origin) at 10 uM measured after 90 mins by microbeta scintillation counting method relative to control; in short: as §1
[21] = molecular target: 5-hydroxytryptamine receptor 2C (Homo sapiens) (UniProt P28335); assay: Displacement of [3H]-mesulergine from recombinant human 5HT2C receptor transiently expressed in HEKT cell membranes at 10 uM measured after 90 mins by microbeta scintillation counting method relative to control; in short: as §1
[22] = molecular target: T3, 5-hydroxytryptamine receptor 7; assay: Displacement of [3H]-LSD from recombinant human 5HT7A receptor stably expressed in HEK cell membranes at 10 uM measured after 90 mins by microbeta scintillation counting method relative to control; in short: as §1
[23] = molecular target: Muscarinic acetylcholine receptor M2 (Homo sapiens, UniProt P08172); assay: Displacement of [3H]-QNB/[3H]-NMS from human muscarinic M2 receptor expressed in stable CHO cells after 90 mins by microbeta scintillation counting method; format: cell-based
[24] = molecular target: Muscarinic acetylcholine receptor M4 (Homo sapiens, UniProt P08173); assay: Displacement of [3H]-QNB/[3H]-NMS from human muscarinic M4 receptor expressed in stable CHO cells after 90 mins by microbeta scintillation counting method; format: cell-based
[25] = molecular target: T4, Alpha-2B adrenergic receptor; assay: Displacement of [3H]-rauwolscine from recombinant human alpha2B adrenergic receptor transiently expressed in HEKT cells at 10 uM measured after 90 mins by microbeta scintillation counting method relative to control; format: cell-based; settings: probe [3H]-rauwolscine
[26] = molecular target: T5, Neuronal acetylcholine receptor; alpha3/beta4; assay: Displacement of [3H]-epibatidine from recombinant human alpha3beta4 nACHR stably expressed in HEK cells measured after 90 mins by microbeta scintillation counting method; format: cell-based
[27] = molecular target: Sodium-dependent serotonin transporter (Homo sapiens, UniProt P31645); assay: Displacement of [3H]-citalopram from recombinant human SERT stably expressed in HEK cells measured after 90 mins by microbeta scintillation counting method; format: cell-based

- IC50 (D2 dopamine receptor [1]): 328 nM
- Ki [2]: 2030 nM
- Ki [3]: 159 nM
- inhibition [4]: < 50%
- Ki [5]: 128 nM
- inhibition [6]: < 50%
- inhibition [7]: < 50%
- inhibition [8]: < 50%
- inhibition [9]: < 50%
- Ki [10]: 94 nM
- Ki [11]: 221 nM
- Ki [12]: 241 nM
- Ki [13]: 433 nM
- inhibition [14]: < 50%
- inhibition [15]: < 50%
- inhibition [16]: 60%
- inhibition [17]: < 50%
- Ki (D2 dopamine receptor [18]): 577 nM
Structure (SMILES): COc1ccccc1N1CCN(CCCSc2nnc(-c3ccccc3)n2C)CC1

- IC50 (D2 dopamine receptor [1]): 1620 nM
- inhibition (D(1B) dopamine receptor): < 50%
- inhibition [19]: < 50%
- inhibition [20]: < 50%
- inhibition [21]: < 50%
- inhibition [4]: < 50%
- inhibition [22]: < 50%
- inhibition [6]: < 50%
- inhibition [7]: < 50%
- Ki [23]: 52 nM
- Ki [24]: 590 nM
- Ki [10]: 2170 nM
- inhibition at […], 10 µM [25]: < 50%
- Ki [13]: 1560 nM
- Ki [26]: 8520 nM
- inhibition [15]: < 50%
- inhibition [16]: < 50%
- Ki [27]: 295 nM
Structure (SMILES): COc1ccccc1N1CCC2(CCN(CCCSc3nnc(-c4ccccc4)n3C)CC2)CC1
